ChEMBL document CHEMBL1221233, “4''-O-(omega-Quinolylamino-alkylamino)propionyl derivatives of selected macrolides with the activity against the key erythromycin resistant respiratory pathogens” (2010)
≈ marks a conversion by molar mass, not a printed value.

How the values were obtained:
Format in all cases: functional
Haemophilus influenzae = test: Antibacterial activity against Haemophilus influenzae ATCC 49247 by broth microdilution method
Method in brief: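 MIC by broth microdilution following CLSI guidelines, expressed in units of lg/mL. Twofold dilutions prepared in 96-well plates. H. influenzae grown on Mueller-Hinton chocolate agar before testing.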

Streptococcus pyogenes [1] = test: Antibacterial activity against constitutive MLS resistance sStreptococcus pyogenes 166 GR-Micro by broth microdilution method
Method in brief: (§1)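 MIC by CLSI broth microdilution. In the streptococcal medium, 5% horse serum replaced lysed blood. Compounds were tested as two-fold serial dilutions. Strains were first grown on Columbia agar with 5% sheep blood. The MIC was read as the lowest concentration inhibiting growth.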

Staphylococcus aureus [2] = test: Antibacterial activity against efflux-mediated macrolide-resistance Staphylococcus aureus PK1 by broth microdilution method
Method in brief: (§2)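 Staphylococci were grown on Mueller-Hinton agar and then tested by CLSI-guideline broth microdilution against two-fold serial dilutions of compound. The result was recorded as the minimum inhibitory concentration.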

Streptococcus pneumoniae [3] = test: Antibacterial activity against efflux-mediated macrolide-resistance Streptococcus pneumoniae Ci137 by broth microdilution method; method in brief: as §1
Streptococcus pyogenes [4] = test: Antibacterial activity against efflux-mediated macrolide-resistance Streptococcus pyogenes 2 Finland by broth microdilution method; method in brief: as §1
Staphylococcus aureus [5] = test: Antibacterial activity against inducible resistance to macrolide, licosamide and streptogramin Staphylococcus aureus 90256 by broth microdilution method; method in brief: as §2
Streptococcus pneumoniae [6] = test: Antibacterial activity against inducible resistance to macrolide and constitutive resistance to lincosamide Streptococcus pneumoniae 134 GR M by broth microdilution method; method in brief: as §1
Streptococcus pneumoniae [7] = test: Antibacterial activity against constitutive MLS resistance Streptococcus pneumoniae 58 by broth microdilution method; method in brief: as §1

Row | SMILES | MIC (Haemophilus influenzae) [mg/L] | MIC (Streptococcus pyogenes [1]) [mg/L] | MIC (Staphylococcus aureus [2]) [mg/L] | MIC (Streptococcus pneumoniae [3]) [mg/L] | MIC (Streptococcus pyogenes [4]) [mg/L] | MIC (Staphylococcus aureus [5]) [mg/L] | MIC (Streptococcus pneumoniae [6]) [mg/L] | MIC (Streptococcus pneumoniae [7]) [mg/L]
1 | CC[C@H]1OC(=O)[C@H](C)[C@@H](O[C@H]2C[C@@](C)(OC)[C@@H](OC(=O)CCNCCCCNc3ccc4c(=O)c(C(=O)O)cn(C5CC5)c4c3)[C@H](C)O2)[C@H](C)[C@@H](O[C@@H]2O[C@H](C)C[C@H](N(C)C)[C@H]2O)[C@](C)(O)C[C@@H](C)CN(C)[C@H](C)[C@@H](O)[C@]1(C)O | 8 (≈ 7.15 µM) | 4 (≈ 3.58 µM) | 2 (≈ 1.79 µM) | 0.5 (≈ 0.447 µM) | 1 (≈ 0.894 µM) | 8 (≈ 7.15 µM) | 8 (≈ 7.15 µM) | 4 (≈ 3.58 µM)
2 | CC[C@H]1OC(=O)[C@H](C)[C@@H](O[C@H]2C[C@@](C)(OC)[C@@H](OC(=O)CCNCCNc3ccc4c(=O)c(C(=O)O)cn(C)c4c3)[C@H](C)O2)[C@H](C)[C@@H](O[C@@H]2O[C@H](C)C[C@H](N(C)C)[C@H]2O)[C@](C)(O)C[C@@H](C)CN(C)[C@H](C)[C@@H](O)[C@]1(C)O | 8 (≈ 7.52 µM) | ≤ 0.125 | 2 (≈ 1.88 µM) | ≤ 0.125 | ≤ 0.125 | 4 (≈ 3.76 µM) | ≤ 0.125 | ≤ 0.125
3 | CC[C@H]1OC(=O)[C@H](C)[C@@H](O[C@H]2C[C@@](C)(OC)[C@@H](OC(=O)CCNCCNc3cc4c(cc3F)c(=O)c(C(=O)O)cn4C3CC3)[C@H](C)O2)[C@H](C)[C@@H](O[C@@H]2O[C@H](C)C[C@H](N(C)C)[C@H]2O)[C@](C)(O)C[C@@H](C)CN(C)[C@H](C)[C@@H](O)[C@]1(C)O | 2 (≈ 1.8 µM) | 2 (≈ 1.8 µM) | 0.5 (≈ 0.451 µM) | 0.25 (≈ 0.226 µM) | 1 (≈ 0.902 µM) | 0.5 (≈ 0.451 µM) | 1 (≈ 0.902 µM) | 0.25 (≈ 0.226 µM)
4 | CC[C@H]1OC(=O)[C@H](C)[C@@H](O[C@H]2C[C@@](C)(OC)[C@@H](OC(=O)CCNCCNc3cc4c(=O)c(C(=O)OC)cn(C5CC5)c4cc3Cl)[C@H](C)O2)[C@H](C)[C@@H](O[C@@H]2O[C@H](C)C[C@H](N(C)C)[C@H]2O)[C@](C)(O)C[C@@H](C)CN(C)[C@H](C)[C@@H](O)[C@]1(C)O | 8 (≈ 7.02 µM) | ≤ 0.125 | 8 (≈ 7.02 µM) | ≤ 0.125 | ≤ 0.125 | > 64 | ≤ 0.125 | ≤ 0.125
5 | CC[C@H]1OC(=O)[C@H](C)[C@@H](O[C@H]2C[C@@](C)(OC)[C@@H](OC(=O)CCNCCCCNc3ccc4c(=O)c(C(=O)O)cn(CC)c4c3)[C@H](C)O2)[C@H](C)[C@@H](O[C@@H]2O[C@H](C)C[C@H](N(C)C)[C@H]2O)[C@](C)(O)C[C@@H](C)NC(=O)[C@H](C)[C@@H](O)[C@]1(C)O | > 32 | 32 (≈ 28.9 µM) | 8 (≈ 7.23 µM) | 2 (≈ 1.81 µM) | 8 (≈ 7.23 µM) | > 32 | 8 (≈ 7.23 µM) | 16 (≈ 14.5 µM)
6 | CC[C@H]1OC(=O)[C@H](C)[C@@H](O[C@H]2C[C@@](C)(OC)[C@@H](OC(=O)CCNCCNc3ccc4c(=O)c(C(=O)O)cn(CC)c4c3)[C@H](C)O2)[C@H](C)[C@@H](O[C@@H]2O[C@H](C)C[C@H](N(C)C)[C@H]2O)[C@](C)(O)C[C@@H](C)CN(C)[C@H](C)[C@@H](O)[C@]1(C)O | 4 (≈ 3.71 µM) | ≤ 0.125 | 2 (≈ 1.85 µM) | ≤ 0.125 | ≤ 0.125 | 4 (≈ 3.71 µM) | ≤ 0.125 | ≤ 0.125
7 | CC[C@H]1OC(=O)[C@H](C)[C@@H](O[C@H]2C[C@@](C)(OC)[C@@H](OC(=O)CCN(C)CCNc3ccc4c(c3)c(=O)c(C(=O)O)cn4C3CC3)[C@H](C)O2)[C@H](C)[C@@H](O[C@@H]2O[C@H](C)C[C@H](N(C)C)[C@H]2O)[C@](C)(O)C[C@@H](C)CN(C)[C@H](C)[C@@H](O)[C@]1(C)O | 4 (≈ 3.62 µM) | ≤ 0.125 | 1 (≈ 0.905 µM) | ≤ 0.125 | 0.5 (≈ 0.453 µM) | 1 (≈ 0.905 µM) | 0.25 (≈ 0.226 µM) | ≤ 0.125
8 | CC[C@H]1OC(=O)[C@H](C)[C@@H](O[C@H]2C[C@@](C)(OC)[C@@H](OC(=O)CCNCCNc3ccc4c(c3)c(=O)c(C(=O)O)cn4C3CC3)[C@H](C)O2)[C@H](C)[C@@H](O[C@@H]2O[C@H](C)C[C@H](N(C)C)[C@H]2O)[C@](C)(O)C[C@@H](C)CN(C)[C@H](C)[C@H]2OC(=O)O[C@@]21C | 2 (≈ 1.79 µM) | ≤ 0.125 | 1 (≈ 0.896 µM) | ≤ 0.125 | 0.25 (≈ 0.224 µM) | 2 (≈ 1.79 µM) | 0.25 (≈ 0.224 µM) | 0.25 (≈ 0.224 µM)
9 | CC[C@H]1OC(=O)[C@H](C)[C@@H](O[C@H]2C[C@@](C)(OC)[C@@H](OC(=O)CCN(C)CCNc3ccc4c(c3)c(=O)c(C(=O)O)cn4C3CC3)[C@H](C)O2)[C@H](C)[C@@H](O[C@@H]2O[C@H](C)C[C@H](N(C)C)[C@H]2O)[C@](C)(O)C[C@@H](C)CN(C)[C@H](C)[C@H]2OC(=O)O[C@@]21C | 4 (≈ 3.54 µM) | 0.5 (≈ 0.442 µM) | 1 (≈ 0.885 µM) | ≤ 0.125 | ≤ 0.125 | 8 (≈ 7.08 µM) | 1 (≈ 0.885 µM) | 1 (≈ 0.885 µM)
10 | CC[C@H]1OC(=O)[C@H](C)[C@@H](O[C@H]2C[C@@](C)(OC)[C@@H](OC(=O)CCNCCCCNc3ccc4c(=O)c(C(=O)O)cn(C)c4c3)[C@H](C)O2)[C@H](C)[C@@H](O[C@@H]2O[C@H](C)C[C@H](N(C)C)[C@H]2O)[C@](C)(O)C[C@@H](C)C(=O)[C@H](C)[C@@H](O)[C@]1(C)O | > 32 | 16 (≈ 14.9 µM) | 4 (≈ 3.71 µM) | 4 (≈ 3.71 µM) | 0.25 (≈ 0.232 µM) | > 32 | 2 (≈ 1.86 µM) | 4 (≈ 3.71 µM)
11 | CC[C@H]1OC(=O)[C@H](C)[C@@H](O[C@H]2C[C@@](C)(OC)[C@@H](OC(=O)CCNCCNc3cc4c(=O)c(C(=O)O)cn(C5CC5)c4cc3Cl)[C@H](C)O2)[C@H](C)[C@@H](O[C@@H]2O[C@H](C)C[C@H](N(C)C)[C@H]2O)[C@](C)(O)C[C@@H](C)CN(C)[C@H](C)[C@@H](O)[C@]1(C)O | 1 (≈ 0.889 µM) | ≤ 0.125 | 0.25 (≈ 0.222 µM) | ≤ 0.125 | ≤ 0.125 | 0.5 (≈ 0.445 µM) | ≤ 0.125 | ≤ 0.125
12 | CC[C@H]1OC(=O)[C@H](C)[C@@H](O[C@H]2C[C@@](C)(OC)[C@@H](OC(=O)CCNCCNc3ccc4c(c3)c(=O)c(C(=O)O)cn4C3CC3)[C@H](C)O2)[C@H](C)[C@@H](O[C@@H]2O[C@H](C)C[C@H](N(C)C)[C@H]2O)[C@](C)(O)C[C@@H](C)CN(C)[C@H](C)[C@@H](O)[C@]1(C)O | 4 (≈ 3.67 µM) | ≤ 0.125 | 1 (≈ 0.917 µM) | ≤ 0.125 | ≤ 0.125 | 1 (≈ 0.917 µM) | ≤ 0.125 | ≤ 0.125
13 | CC[C@H]1OC(=O)[C@H](C)[C@@H](O[C@H]2C[C@@](C)(OC)[C@@H](OC(=O)CCNCCNc3ccc4c(=O)c(C(=O)O)cn(C5CC5)c4c3)[C@H](C)O2)[C@H](C)[C@@H](O[C@@H]2O[C@H](C)C[C@H](N(C)C)[C@H]2O)[C@](C)(O)C[C@@H](C)C(=O)[C@H](C)[C@@H](O)[C@]1(C)O | 2 (≈ 1.86 µM) | ≤ 0.125 | 8 (≈ 7.44 µM) | ≤ 0.125 | ≤ 0.125 | 8 (≈ 7.44 µM) | ≤ 0.125 | ≤ 0.125
14 | CC[C@H]1OC(=O)[C@H](C)[C@@H](O[C@H]2C[C@@](C)(OC)[C@@H](OC(=O)CCN(C)CCNc3cc4c(=O)c(C(=O)O)cn(C5CC5)c4cc3Cl)[C@H](C)O2)[C@H](C)[C@@H](O[C@@H]2O[C@H](C)C[C@H](N(C)C)[C@H]2O)[C@](C)(O)C[C@@H](C)CN(C)[C@H](C)[C@H]2OC(=O)O[C@@]21C | 4 (≈ 3.43 µM) | 1 (≈ 0.858 µM) | 1 (≈ 0.858 µM) | ≤ 0.125 | ≤ 0.125 | 2 (≈ 1.72 µM) | 2 (≈ 1.72 µM) | 1 (≈ 0.858 µM)
15 | CC[C@H]1OC(=O)[C@H](C)[C@@H](O[C@H]2C[C@@](C)(OC)[C@@H](OC(=O)CCNCCNc3ccc4c(=O)c(C(=O)O)cn(CC)c4c3)[C@H](C)O2)[C@H](C)[C@@H](O[C@@H]2O[C@H](C)C[C@H](N(C)C)[C@H]2O)[C@](C)(O)C[C@@H](C)C(=O)[C@H](C)[C@@H](O)[C@]1(C)O | 2 (≈ 1.88 µM) | ≤ 0.125 | 0.5 (≈ 0.47 µM) | ≤ 0.125 | ≤ 0.125 | 1 (≈ 0.94 µM) | ≤ 0.125 | ≤ 0.125
16 | CC[C@H]1OC(=O)[C@H](C)[C@@H](O[C@H]2C[C@@](C)(OC)[C@@H](OC(=O)CCNCCNc3ccc4c(=O)c(C(=O)O)cn(C)c4c3)[C@H](C)O2)[C@H](C)[C@@H](O[C@@H]2O[C@H](C)C[C@H](N(C)C)[C@H]2O)[C@](C)(O)C[C@@H](C)NC(=O)[C@H](C)[C@@H](O)[C@]1(C)O | 16 (≈ 15 µM) | 0.5 (≈ 0.47 µM) | 4 (≈ 3.76 µM) | 1 (≈ 0.94 µM) | 2 (≈ 1.88 µM) | 32 (≈ 30.1 µM) | 1 (≈ 0.94 µM) | 1 (≈ 0.94 µM)
17 | CC[C@H]1OC(=O)[C@H](C)[C@@H](O[C@H]2C[C@@](C)(OC)[C@@H](OC(=O)CCNCCNc3ccc4c(c3)c(=O)c(C(=O)O)cn4C3CC3)[C@H](C)O2)[C@H](C)[C@@H](O[C@@H]2O[C@H](C)C[C@H](N(C)C)[C@H]2O)[C@](C)(O)C[C@@H](C)C(=O)[C@H](C)[C@@H](O)[C@]1(C)O | 1 (≈ 0.93 µM) | ≤ 0.125 | 8 (≈ 7.44 µM) | ≤ 0.125 | ≤ 0.125 | 4 (≈ 3.72 µM) | ≤ 0.125 | ≤ 0.125
